High-throughput results: PubChem BioAssay, Sanford-Burnham Center for Chemical Genomics
Hits are enriched below; roughly 3.1% of the tested compounds scored in any of these assays.
UBC13 inh: human UBC13 polyubiquitination inhibition | P61088 | UBC13 polyubiquitin chain formation, TR-FRET | inhibition, % at 20 µM | 330,000 compounds, 0.47% hits | AID 485273; in the data active = inhibition above about 45%, passing the limit was not always enough
SENP7 block: SENP7 protease inhibition | Q9BQF6 | recombinant SENP7, Z-RLRGG-aminoluciferin luminescence, 40 min | inhibition, % at 5 µM | 330,000 compounds, 1.5% hits | AID 434973;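 active = inhibition above about 50% at the single test dose, limit read from the data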
Target sequence (Q9BQF6 706-1050 limits assumed): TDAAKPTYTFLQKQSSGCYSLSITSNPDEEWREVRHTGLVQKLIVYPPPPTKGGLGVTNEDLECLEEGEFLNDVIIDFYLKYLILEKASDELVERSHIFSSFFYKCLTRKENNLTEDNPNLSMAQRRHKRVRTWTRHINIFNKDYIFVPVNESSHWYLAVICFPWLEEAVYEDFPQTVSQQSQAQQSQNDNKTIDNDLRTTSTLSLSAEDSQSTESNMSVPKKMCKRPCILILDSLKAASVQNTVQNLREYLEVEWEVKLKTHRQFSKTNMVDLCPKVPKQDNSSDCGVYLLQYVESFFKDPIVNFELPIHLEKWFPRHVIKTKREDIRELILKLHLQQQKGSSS
SENP8 block-1: inhibitors of human SENP8 protease; 360,000 compounds, 0.64% hits; recombinant SENP8, Nedd8 substrate fluorescence; Q96LD8; inhibition, % at 20 µM; in the data active = inhibition mostly above about 40%, no sharp cut-off; inactive = mostly below about 27%
SENP8 block-2: inhibitors of human SENP8 protease; Q96LD8; purified SENP8, Z-RLRGG-aminoluciferin cleavage, luminescence; 330,000 compounds, 1.2% hits; inhibition, % at 10 µM; AID 2540; in the data active = inhibition above about 50%
Apaf1 inhib: human Apaf-1 inhibition | 330,000 compounds, 0.71% hits | inhibition, % at 20 µM | O14727 | reconstituted apoptosome caspase-3 activity, DEVD-Rh110 fluorescence; active = inhibition of at least 40% at 20 µM
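Assay system – apoptosome proteins · Medium – Hepes buffer, pH 7.5 · Also added – cytochrome c with DEVD-Rh110 · Timing – 30 min compound preincubation, 50 min activation, room temperature · Detection – Rh110 fluorescence, excitation 480 nm, emission 540 nm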
SENP6 inh: SENP6 protease inhibition; Q9GZR1; inhibition, % at 10 µM; AID 2599; 330,000 compounds, 1.8% hits; Recombinant SENP6 catalytic domain, aminoluciferin luminescence;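 active = inhibition above about 50% at the single tested dose, limit read from the data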
Casp3 UBC13 ctr: counter-screen for UBC13 inhibitors: human caspase-3 inhibition. shares compounds with UBC13 inh. Recombinant caspase-3, Caspase-Glo 3/7 luminescence, 60 min. inhibition, % at 20 µM. 1,400 compounds, 4% hits. AID 488856;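 active = mean inhibition across replicates above about 26%, limit read from the data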
Target sequence (P42574 whole entry, looked up): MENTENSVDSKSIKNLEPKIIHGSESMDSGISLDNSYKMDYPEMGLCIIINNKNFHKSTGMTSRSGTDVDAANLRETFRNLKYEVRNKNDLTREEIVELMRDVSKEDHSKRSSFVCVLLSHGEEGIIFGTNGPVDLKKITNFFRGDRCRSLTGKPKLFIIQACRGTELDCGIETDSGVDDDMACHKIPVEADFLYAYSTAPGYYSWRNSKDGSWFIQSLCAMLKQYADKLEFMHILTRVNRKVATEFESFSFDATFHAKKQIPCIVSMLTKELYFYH
UBC13 confirm: confirmation of human UBC13 polyubiquitin inhibitors. AID 488859. 1,400 compounds, 68% hits. inhibition, % at 10 µM. UBC13 polyubiquitination, TR-FRET, biochemical. shares compounds with UBC13 inh; in the data active = inhibition above about 45%
Apaf-1 inh conf2: confirmation of Apaf-1 inhibitors. shares compounds with Apaf1 inhib. inhibition, % at 20 µM. 1,800 compounds, 25% hits. reconstituted apoptosome, caspase-3 DEVD-Rh110 fluorescence;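 active = mean inhibition of at least 40% at 20 µM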
Rh110 quench: counter-screen for Apaf-1 inhibitors: fluorescence interference. shares compounds with Apaf1 inhib. Rh110 fluorescence interference, quenched caspase reaction. activation (fluorescence interference), % at 20 µM. 1,800 tested, under 10 active;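 active = signal rise of 40% or more at 20 µM, treated as a fluorescence artifact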
Fluor interf inh: shows fluorescence interference in the Apaf-1 inhibitor assay format; shares compounds with Apaf1 inhib; fluorescence interference counterscreen, Apaf-1 assay format; IC50, µM; 460 tested, under 10 active; AID 588538; call rule not given here
Numbers stand for hits.

`NC(=O)c1cnn(-c2cccc(Cl)c2)c1N` gave UBC13 inh inactive, SENP7 block inactive, SENP8 block-1 inactive, SENP8 block-2 inactive, Apaf1 inhib inactive and SENP6 inh inactive.
COc1cc(-c2c(C#N)c(=O)[nH]c3c2c(C)nn3-c2ccccc2)ccc1O was read as UBC13 inh inactive, SENP7 block inactive, SENP8 block-1 inactive, SENP8 block-2 inactive, Apaf1 inhib 42.1, SENP6 inh inactive, Apaf-1 inh conf2 43.3, Rh110 quench inactive and Fluor interf inh inactive.
`C#CCOCCOCCOCCNc1nc(N2CCN(C(=O)CCCCCCCCCCNC(=O)Cn3cc(CCCCCN)nn3)CC2)nc(N2CCN(C(=O)CCCCCCCCCCNC(=O)[C@H]([C@@H](C)CC)n3cc(CCCCCN)nn3)CC2)n1` gave UBC13 inh 124.1, SENP7 block inactive, SENP8 block-1 inactive, SENP8 block-2 inactive, Apaf1 inhib 74.3, SENP6 inh inactive, Casp3 UBC13 ctr inactive, UBC13 confirm 123.0, Apaf-1 inh conf2 58.0, Rh110 quench inactive and Fluor interf inh inactive.
For CCCCCc1cc(=O)oc2c(C(CCN3CCCC(C)C3)c3ccc(OC)cc3)c(OC)cc(OC)c12 (stereo not drawn) the results were UBC13 inh 65.2, SENP7 block inactive, SENP8 block-1 inactive, SENP8 block-2 inactive, Apaf1 inhib 65.5, SENP6 inh inactive, Casp3 UBC13 ctr inactive, UBC13 confirm 53.1, Apaf-1 inh conf2 inactive and Rh110 quench inactive.
For CC(C)(C)c1ccc(C(=O)NNc2cc(N3CCOCC3)nc(N3CCOCC3)n2)cc1 the results were UBC13 inh inactive, SENP7 block inactive, SENP8 block-1 inactive, SENP8 block-2 inactive, Apaf1 inhib inactive and SENP6 inh inactive.
`COc1cccc(C(C)(O)c2nc(-c3cnn(C)c3)cs2)c1` (stereo not drawn) gave SENP8 block-1 inactive.
`Nc1ccc(Oc2ncccn2)cc1` gave UBC13 inh inactive, SENP7 block inactive, SENP8 block-1 82.5, SENP8 block-2 inactive, Apaf1 inhib 43.5, SENP6 inh inactive, Apaf-1 inh conf2 51.5, Rh110 quench inactive and Fluor interf inh inactive.
For CCCS(=O)(=O)NC(=O)C1(C)CCN(C(=O)c2cccc(C(F)(F)F)c2)C1 (stereo not drawn) the results were SENP8 block-1 inactive.
Screening O=C(Cc1cc(=O)[nH][nH]1)N/N=C/c1c(F)cccc1Cl returned UBC13 inh inactive, SENP7 block inactive, SENP8 block-1 inactive, SENP8 block-2 inactive, Apaf1 inhib inactive and SENP6 inh inactive.
CC(C)N=c1scc(-c2ccco2)n1/N=C/c1ccc(O)c(O)c1 was read as UBC13 inh inactive, SENP7 block inactive, SENP8 block-1 inactive, SENP8 block-2 inactive, Apaf1 inhib inactive and SENP6 inh inactive.
Screening CC12COC3(P(=O)(c4ccccc4)c4ccccc4)CC1CCC23CP(=O)(c1ccccc1)c1ccccc1 (stereo not drawn) returned UBC13 inh inactive, SENP7 block inactive, SENP8 block-1 inactive, SENP8 block-2 inactive, Apaf1 inhib 41, SENP6 inh inactive, Apaf-1 inh conf2 inactive and Rh110 quench inactive.
For CCN(CC)CCNC(=O)c1ccc(NC(=O)c2cn(-c3ccc(F)cc3)nc2-c2cccc(OC)c2)cc1 the results were UBC13 inh 92.0, SENP7 block inactive, SENP8 block-1 inactive, SENP8 block-2 inactive, Apaf1 inhib 45.1, SENP6 inh inactive, Casp3 UBC13 ctr inactive, UBC13 confirm 115.2, Apaf-1 inh conf2 inactive and Rh110 quench inactive.
CCOc1cccc2sc(N(CCCN(C)C)C(=O)c3ccc(S(=O)(=O)N(C)Cc4ccccc4)cc3)nc12 was read as UBC13 inh 76.1, SENP7 block inactive, SENP8 block-1 inactive, SENP8 block-2 inactive, Apaf1 inhib 61.9, SENP6 inh inactive, Casp3 UBC13 ctr inactive, UBC13 confirm 110.6, Apaf-1 inh conf2 inactive and Rh110 quench inactive.
`O=C(O)CC(C(=O)O)N1C(=O)/C(=C/C=C/c2ccco2)SC1=S` (stereo not drawn) gave UBC13 inh 74, SENP7 block inactive, SENP8 block-1 inactive, SENP8 block-2 inactive, Apaf1 inhib 85, SENP6 inh inactive, Casp3 UBC13 ctr inactive, UBC13 confirm 48, Apaf-1 inh conf2 49, Rh110 quench inactive and Fluor interf inh inactive.
COc1ccc(-c2cc(=O)c3cc(C)ccc3[nH]2)cc1 was read as UBC13 inh inactive, SENP7 block inactive, SENP8 block-1 inactive, SENP8 block-2 inactive, Apaf1 inhib inactive and SENP6 inh inactive.
CC(=O)c1ccc(Nc2nc(C(N)CCc3ccccc3)cs2)cc1 (stereo not drawn) was read as SENP8 block-1 inactive.
Screening COC(=O)c1csc(-c2ccc(CO)o2)n1 returned SENP8 block-1 inactive.
Screening CSCCC(NC(=O)COc1ccccc1)C(=O)N1CCC(C(N)=O)CC1 (stereo not drawn) returned UBC13 inh 68, SENP7 block inactive, SENP8 block-1 inactive, SENP8 block-2 inactive, Apaf1 inhib 64, SENP6 inh inactive, Casp3 UBC13 ctr inactive, UBC13 confirm 86, Apaf-1 inh conf2 inactive and Rh110 quench inactive.
`CCCCCc1cc(=O)oc2c(C(CCN(CC)CC)c3ccc(OC)cc3)c(OC)cc(OC)c12` (stereo not drawn) gave UBC13 inh 82.8, SENP7 block inactive, SENP8 block-1 inactive, SENP8 block-2 inactive, Apaf1 inhib 60.6, SENP6 inh inactive, Casp3 UBC13 ctr inactive, UBC13 confirm 76.2, Apaf-1 inh conf2 inactive and Rh110 quench inactive.
For CCOC(=O)c1c(N)sc(C(N)=O)c1C the results were UBC13 inh inactive, SENP7 block inactive, SENP8 block-1 inactive, SENP8 block-2 inactive, Apaf1 inhib inactive and SENP6 inh inactive.
